GSK3B inh – human GSK3beta kinase inhibitors, primary screen, biochemical, cell-free homogeneous, HTS; Glycogen synthase kinase-3 beta (Homo sapiens), P49841; GST-GSK3beta kinase, ADP-Glo luminescence, 60 min; hits give low values; activity score (negative = inhibition), % at 10 µM; 0.038% of 300,000 active;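 active = more than half of replicate wells score below -50%, meaning over 50% inhibition versus plate controls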;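 note: 0% = median DMSO wells and -100% = median GW8510 positive control wells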
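Assay system: GST-tagged human GSK3beta kinase, cell-free; Input: 1.6 ng GSK3beta; Medium: Tris/MgCl2 kinase buffer; Timing: 60 min enzyme reaction, room temperature; Signal: ADP-Glo luminescence quantifying ADP generated by kinase; Evaluation: score relative to plate controls; Benchmarks: DMSO neutral wells and GW8510 at 20 µM as positive.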
STK33 kinase inh – inhibitors of purified STK33 kinase, primary screen, biochemical, ADP-Glo luminescence, homogeneous, cell-free; Serine/threonine-protein kinase 33 (Homo sapiens), Q9BYT3; MBP phosphorylation; inhibition, % at 10 µM; 0.073% of 320,000 active; AID 2661, 2010;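 active = inhibition at or above 25%, using the most active replicate where run in duplicate; inactive = inhibition below 25%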
MEKK3 PB1 HTS – modulators of MEKK3-MEK5 PB1 binding, primary screen, biochemical, wildtype MEKK3, multiplex bead flow cytometry, Alexa488-MEK5; Mitogen-activated protein kinase kinase kinase 3 (Homo sapiens), Q99759; bead-based flow cytometry, Alexa488-MEK5 binding to MEKK3; actives lie on both sides; 0 = blocked by unlabeled MEK5, 100 = vehicle; binding response (% of control), % at 10 µM; 1.4% of 290,000 active;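 active = binding response more than 3 SD above or below the average of its plate-row segment, actives on both sides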;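 note: Alexa488 bead fluorescence after subtracting the streptavidin-only scavenger bead signal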
GSK3A inh – blockers of GSK3A enzyme activity – biochemical, luminescence, cell-free homogeneous, HTS, primary screen; 0.1% of 320,000 active; GSK-3 alpha kinase, ADP-Glo luminescence, 60 min; inhibition, % at 10 µM; AID 2650, 2010; Glycogen synthase kinase-3 alpha (Homo sapiens), P49840;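 active = more than half of replicates show inhibition above 20%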;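 note: GST-tagged GSK-3 alpha with peptide substrate and 25 µM ATP; 0% = DMSO neutral wells and 100% = GW8510 positive control wells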
Target sequence (P49840 whole entry, looked up): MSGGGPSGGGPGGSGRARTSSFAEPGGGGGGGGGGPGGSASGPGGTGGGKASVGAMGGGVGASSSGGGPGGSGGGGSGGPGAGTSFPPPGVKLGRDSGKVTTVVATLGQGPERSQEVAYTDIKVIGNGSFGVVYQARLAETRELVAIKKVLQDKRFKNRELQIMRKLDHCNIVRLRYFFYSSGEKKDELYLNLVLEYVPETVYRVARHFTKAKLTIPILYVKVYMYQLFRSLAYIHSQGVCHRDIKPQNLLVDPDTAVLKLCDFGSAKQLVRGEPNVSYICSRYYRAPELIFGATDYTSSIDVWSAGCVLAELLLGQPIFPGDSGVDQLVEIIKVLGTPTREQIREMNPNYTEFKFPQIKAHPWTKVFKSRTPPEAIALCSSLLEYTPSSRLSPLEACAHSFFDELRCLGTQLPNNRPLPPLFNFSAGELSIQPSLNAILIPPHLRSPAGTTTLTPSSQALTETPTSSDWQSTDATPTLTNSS
MEKK2wt PB1 HTS – modulators of MEK5 binding to wildtype MEKK2, primary screen, biochemical, multiplex bead flow cytometry, Alexa488-MEK5; Mitogen-activated protein kinase kinase kinase 2 (Homo sapiens), Q9Y2U5; Alexa488-MEK5 binding to MEKK2 WT; actives lie on both sides; binding response (% of control), % at 10 µM; 1.1% of 290,000 active; AID 1531, 2009; in the data active = binding response below about 67% or above about 130%
MEKK2 mut-MEK5 – MEK5 binding signal on mutant MEKK2 PB1, primary screen, biochemical, multiplex bead flow cytometry, Alexa488-MEK5; 0.35% of 290,000 active; Alexa488-MEK5 binding to MEKK2 mutant; percent response, % at 10 µM; AID 1530, 2009; in the data active = percent response above about 24%, passing the limit was not always enough
MEKK2wt confirm – modulators of MEK5 binding to wildtype MEKK2, confirmation, biochemical, single concentration, multiplex bead flow cytometry | shares compounds with MEKK3 PB1 HTS | Alexa488-MEK5 binding to MEKK2 WT; actives lie on both sides | binding response (% of control), % at 10 µM | 2.4% of 5,900 active | AID 1892, 2009; in the data active = binding response below about 16% or above about 210%; inactive = in between
MEKK2mut-MEK5 – mutant MEKK2 PB1-MEK5 binding signal retest – biochemical, single concentration, multiplex bead flow cytometry, confirmation; shares compounds with MEKK3 PB1 HTS; Alexa488-MEK5 binding to MEKK2 mutant; percent response, % at 10 µM; 2% of 5,900 active; AID 1893, 2009; in the data active = percent response mostly above about 71%, no sharp cut-off; inactive = mostly below about 38%;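 note: higher means compound restores mutant binding toward wildtype level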
MEKK3-MEK5 inh – MEKK3 wild-type PB1 binding to MEK5, inhibitors, confirmation, biochemical, bead multiplex flow cytometry, single concentration, wildtype. shares compounds with MEKK3 PB1 HTS. Alexa488-MEK5 binding to MEKK3; hits give low values. binding response (% of control), % at 10 µM. 1.8% of 5,900 active;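 active = binding response below 72% of control, or above a set upper limit, though filed actives all read lower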;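 note: 100% = DMSO only wells and 0% = binding blocked by excess unlabeled MEK5; lower values mean stronger disruption of MEK5 binding to MEKK3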
Starred values were filed as active, the others as inactive; . = no result shown; [ ] = remark or other dose. An excerpt weighted towards active compounds, which were near 2.1% of everything screened.

SMILES	GSK3B inh	STK33 kinase inh	MEKK3 PB1 HTS	GSK3A inh	MEKK2wt PB1 HTS	MEKK2 mut-MEK5	MEKK2wt confirm	MEKK2mut-MEK5	MEKK3-MEK5 inh
Cc1nn(Cc2ccccc2Cl)c(C)c1NC(=O)CSc1n[nH]c(C)c1[N+](=O)[O-]	-0.1	-0.7	102.0	-2.3	112.0	16.0	.	.	.
Cc1ccc(SCCNC(=O)/C=C/c2ccc([N+](=O)[O-])cc2)cc1	-1.6	-1.5	0.0*[inhibitor]	-3.2	1.0*[inhibitor]	-7.0	99.0	3.0	102.0
COc1cc(/C=C(/C#N)c2nc3ccccc3c(=O)[nH]2)ccc1O	-0.4	-3.2	140.0*	-1.0	104.0	1.0	99.0	-4.0	101.0
Cc1cccn2cc(CCNS(=O)(=O)c3cccs3)nc12	-5.5	-0.9	115.0	-1.1	119.0	20.0	.	.	.
CC(=O)c1cccc(NC(=O)COC(=O)CCNS(=O)(=O)c2ccccc2)c1	.	-0.9	.	1.1	.	.	.	.	.
COc1ccc(C(=O)NN/C(C)=C/C(=O)C(F)(F)C(F)(F)C(F)(F)F)cc1	1.4	-1.0	130.0*	-5.1	102.0	-1.0	95.0	-2.0	99.0
COc1cc2c(cc1OC)C(COc1cc(C)cc(C)c1)N(C(C)=O)CC2 (stereo not given)	-0.1	0.1	101.0	-0.6	102.0	2.0	.	.	.
COc1ccc2nc(N(CCN(C)C)C(=O)c3ccc4ccccc4c3)sc2c1	1.0	-0.9	101.0	-1.8	132.0	8.0	.	.	.
Cc1ccc(-n2nnc(-c3cccnc3)n2)cc1	1.0	-1.4	78.0*[inhibitor]	-1.6	85.0	-7.0	98.0	0.0	101.0
COc1ccc(S(=O)(=O)Nc2nc3ccccc3nc2Nc2cccc(C(=O)O)c2)cc1	8.6	-1.2	94.0	-4.1	88.0	0.0	.	.	.
NCC12CC3CC(C1)CC(c1ccc(Cl)cc1)(C3)C2	-8.1	-0.2	98.0	8.1	155.0*	26.0	147.0	29.0	102.0
CC(=O)c1ccc(NC(=O)C(C)n2c3ccccc3c3nc(=O)cc(C)n32)cc1 (stereo not given)	-1.4	-1.7	44.0*[inhibitor]	-1.3	52.0	-17.0	103.0	-3.0	103.0
COc1cc(C(=O)OCC(=O)N2CCN(C(C)=O)CC2)ccc1OCC(C)C	1.1	-1.3	.	-2.0	.	.	.	.	.
CCN(CC)c1ccc(/C=C(\C#N)c2ccccn2)cc1	-0.3	-0.5	99.0	.	96.0	-1.0	.	.	.
CCC(=O)NC(=S)Nc1ccc(OC)cc1OC	3.2	-0.1	134.0*	-1.2	110.0	0.0	95.0	1.0	94.0
CCCOc1ccc(C2=NNC(c3cccs3)=Nc3ccc(OC)cc32)cc1	-0.9	-1.3	141.0*	-0.6	87.0	6.0	101.0	1.0	107.0
O=C(CN1CCC(NC(=O)Nc2ccc(F)cc2)CC1)Nc1ccccc1[N+](=O)[O-]	2.2	-1.9	103.0	1.6	106.0	4.0	.	.	.
COc1ccc(N2CCN(C(=O)C3CCN(S(=O)(=O)c4cccs4)CC3)CC2)cc1	1.2	-1.6	100.0	-0.4	96.0	-3.0	.	.	.
O=C(Nc1c(C(=O)N2CCOCC2)cnn1-c1ccccc1)c1cccc(F)c1	-0.4	-1.3	100.0	-1.1	107.0	8.0	.	.	.
Cc1ccc(-c2csc(N3CCN(c4cc5c(cc4Cl)nc(C)n5CCN4CCCCC4)CC3)n2)cc1	1.0	-1.6	107.0	-1.4	148.0*	46.0*	177.0	47.0	111.0
COc1cc(/C=N/S(=O)(=O)CCc2ccccc2)cc(OC)c1O	-0.7	.	128.0*	.	103.0	0.0	103.0	-1.0	100.0
CCc1ccc(C(=O)NCc2ccc(Cl)cc2)cc1	0.8	-2.4	71.0*[inhibitor]	-0.8	97.0	-1.0	98.0	-1.0	102.0
COc1ccc(CCNCc2cc3ccc(C)cc3[nH]c2=O)cc1OC	0.3	0.3	105.0	-1.5	107.0	7.0	.	.	.
C=C(C)Cn1c(CCn2c3ccccc3c3ccccc32)n[nH]c1=S	0.2	-0.8	134.0*	-0.8	102.0	4.0	91.0	1.0	101.0
CC1=NN(c2ccccc2)C(=O)/C1=C/C=C/c1ccccc1	4.7	0.7	129.0*	0.7	100.0	-1.0	101.0	4.0	101.0
SMILES	GSK3B inh	STK33 kinase inh	MEKK3 PB1 HTS	GSK3A inh	MEKK2wt PB1 HTS	MEKK2 mut-MEK5	MEKK2wt confirm	MEKK2mut-MEK5	MEKK3-MEK5 inh
COC(=O)c1cc(=O)nc2sc3cc(OC)ccc3n12	1.3	-0.1	122.0*	0.1	106.0	6.0	107.0	6.0	106.0
[O-]/C(=C(\C(=S)Nc1ccc(SC(F)F)cc1)[n+]1ccccc1)c1cc(Cl)ccc1Cl	-1.2	0.7	102.0	-0.3	58.0*[inhibitor]	-5.0	97.0	-4.0	103.0
Clc1ccc(SCc2csc(N3CCOCC3)n2)cc1	2.2	-2.9	74.0*[inhibitor]	1.3	75.0	-32.0	95.0	-4.0	97.0
CS(=O)Cc1cc(Sc2ccccc2)nc(-c2cccnc2)n1 (stereo not given)	0.4	-0.6	116.0	-0.9	110.0	0.0	.	.	.
O=C(COC(=O)c1ccc([N+](=O)[O-])s1)c1ccc[nH]1	.	0.2	.	-2.1	.	.	.	.	.
COc1cc(/C=C2/SC(=S)N(Cc3ccccc3)C2=O)ccc1OCC(=O)O	1.2	-0.7	99.0	-2.9	81.0	-1.0	.	.	.
CC(C(=O)NCc1cccnc1)N1C(=O)c2ccccc2C1=O (stereo not given)	4.5	1.2	126.0*	-3.1	121.0	10.0	95.0	-2.0	99.0
N#CC1(NC(=O)COc2ccc(S(=O)(=O)N3CCCC3)cc2[N+](=O)[O-])CCCCC1	1.3	0.0	.	-0.1	.	.	.	.	.
CCOc1ccccc1CN1CCC(n2nccc2NC(=O)CCCc2ccccc2)CC1	-1.6	-0.3	101.0	0.6	131.0	14.0	.	.	.
CCOC(=O)c1c(NC(=O)Cc2ccccc2)sc2c1CC(C)(C)NC2(C)C	-2.4	0.3	104.0	1.1	120.0	6.0	.	.	.
O=C(Nc1ccccc1)c1ccc(S(=O)(=O)N2CCOCC2)cc1	-2.8	-4.8	136.0*	0.4	135.0*	10.0	103.0	2.0	101.0
